Assay outcomes: PubChem, Johns Hopkins Ion Channel Center
KCNQ1 pot = potentiators or activators of human KCNQ1 potassium channel. CHO-K1 KCNQ1, thallium flux FluxOR fluorescence; active compounds read high. B-score at 10 µM. actives 0.35% (n = 310,000). AID 2648;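 active = fluorescence ratio B-score, a plate-corrected score, at least three library SD, with initial intensity B-score within 5 SD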
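Medium – assay buffer, equal DMSO in all wells · Material – CHO-K1 cell line with stable KCNQ1 potassium channel expression · Signal – kinetic FluxOR thallium fluorescence, 10-s 1-Hz baseline, 110-s post-stimulus read · Compound – single concentration per compound, DMSO matched to controls · Schedule – 37 °C overnight plating, 90-min dark dye load, 20-min compound pretreatment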
hERG protect = compounds protecting human hERG from proarrhythmic drug block. Q12809. CHO-hERG, FluxOR thallium flux, dofetilide IC70 present. activation (rescue from dofetilide block), less the hit threshold, % at 10 µM. actives 0.51% (n = 310,000). AID 1511;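 active = activation above the mean of controls blocked by dofetilide plus 5 SD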;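 note: thallium influx through hERG after potassium depolarization seen as dye fluorescence rise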
Target sequence (Q12809 whole entry, looked up): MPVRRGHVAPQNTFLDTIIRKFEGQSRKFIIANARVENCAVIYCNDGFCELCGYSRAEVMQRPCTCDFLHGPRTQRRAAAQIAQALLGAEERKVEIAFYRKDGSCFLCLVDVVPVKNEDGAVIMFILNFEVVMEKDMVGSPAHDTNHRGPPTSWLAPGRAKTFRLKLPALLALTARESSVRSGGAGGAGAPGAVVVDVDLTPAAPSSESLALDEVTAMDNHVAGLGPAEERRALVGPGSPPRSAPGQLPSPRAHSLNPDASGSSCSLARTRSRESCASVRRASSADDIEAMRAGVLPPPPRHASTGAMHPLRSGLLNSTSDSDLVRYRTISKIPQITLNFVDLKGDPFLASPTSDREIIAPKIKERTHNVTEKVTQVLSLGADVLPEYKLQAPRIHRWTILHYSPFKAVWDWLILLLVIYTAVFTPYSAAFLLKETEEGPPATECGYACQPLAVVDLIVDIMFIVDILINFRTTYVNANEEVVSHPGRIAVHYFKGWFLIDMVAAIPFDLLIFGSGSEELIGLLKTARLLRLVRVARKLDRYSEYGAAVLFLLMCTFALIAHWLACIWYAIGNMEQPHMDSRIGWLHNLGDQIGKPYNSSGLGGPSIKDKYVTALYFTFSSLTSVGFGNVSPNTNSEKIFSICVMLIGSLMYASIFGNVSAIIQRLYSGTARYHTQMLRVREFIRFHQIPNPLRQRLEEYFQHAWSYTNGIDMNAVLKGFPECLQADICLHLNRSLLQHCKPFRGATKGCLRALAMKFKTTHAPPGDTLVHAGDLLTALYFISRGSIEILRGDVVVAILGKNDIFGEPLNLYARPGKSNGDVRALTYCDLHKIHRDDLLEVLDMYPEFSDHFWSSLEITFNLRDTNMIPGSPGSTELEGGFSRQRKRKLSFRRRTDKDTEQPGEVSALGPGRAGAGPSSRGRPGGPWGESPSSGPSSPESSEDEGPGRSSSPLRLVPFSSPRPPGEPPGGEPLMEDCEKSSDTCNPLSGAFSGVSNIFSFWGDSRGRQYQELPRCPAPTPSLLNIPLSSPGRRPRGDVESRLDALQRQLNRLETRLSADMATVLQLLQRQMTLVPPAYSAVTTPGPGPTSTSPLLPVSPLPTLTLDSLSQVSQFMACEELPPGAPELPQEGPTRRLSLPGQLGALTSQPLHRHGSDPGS
KCNK3 block = human KCNK3 channel inhibition, primary screen; CHO-KCNK3 thallium flux, FluxOR fluorescence; active compounds read low; actives 0.84% (n = 340,000); O14649; B-score at 10 µM;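 active = B-score under library mean minus 4 SD, starting fluorescence ratio at most library mean plus 5 SD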;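 note: more negative B-score means stronger inhibition of thallium flux through KCNK3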
KCNK9 inh = inhibitors of human KCNK9 two-pore domain potassium channel; Q9NPC2; HEK293 KCNK9, FluxOR thallium flux fluorescence; active compounds read low; B-score at 10 µM; actives 1.2% (n = 310,000);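 active = ratio B-score over 3 SD below the library mean, with starting fluorescence within 5 SD of its mean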;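 note: negative B-score means less thallium flux so channel inhibition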
Kir21 inh = Kir2.1 (mouse) channel inhibition. HEK293-Kir2.1, FluxOR thallium flux fluorescence; active compounds read low. B-score at 10 µM. actives 0.85% (n = 310,000). AID 1672;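 active = fluorescence ratio B-score at or below minus 3 SD of library scores, with starting-brightness B-score within 2 SD, cut at about -4.2 in these data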;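 note: channel flux triggered by added potassium and thallium sulfate stimulus; B-score of peak minus minimum fluorescence over baseline after thallium stimulus; more negative B-score means stronger Kir2.1 block with less thallium influx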
KCNQ1 block = inhibitors of human KCNQ1 potassium channel | P51787 | CHO-K1 KCNQ1, FluxOR thallium flux fluorescence; active compounds read high | B-score at 10 µM | actives 1.3% (n = 310,000) | AID 2642;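 active = compounds whose thallium flux B-score, printed positive for inhibition, exceeds three library SD while starting fluorescence stays within three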;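 note: channel opened by potassium depolarization with thallium stimulus after 20 min compound exposure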
KCNK9 inh conf = confirmation of human KCNK9 potassium channel inhibitors; shares compounds with KCNK9 inh; HEK293 KCNK9 cells, FluxOR thallium flux fluorescence; inhibition, % at 10 µM; actives 43% (n = 4,900);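 active = thallium signal inhibited by more than 5 SD of the compound-free buffer control wells, on both duplicate plates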;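 note: 0% = assay buffer control wells without compound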
Kir21 sel = selectivity of KCNK9 modulators against mouse Kir2.1; shares compounds with KCNK9 inh; Kir2.1 cells, FluxOR thallium flux fluorescence; inhibition, % at 10 µM; actives 4% (n = 4,900); AID 492993;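 active = thallium signal drop more than 5 SD beyond the mean of the no-compound control wells, seen in both duplicate plates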;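 note: signal is fluorescence rise after thallium addition divided by baseline fluorescence; plate controls were assay buffer only for no effect and full block by chlorpromazine control for full effect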
KCNK9 uninduced = second check of KCNK9 modulator effects in non-induced HEK293 cells; shares compounds with KCNK9 inh; FluxOR thallium flux; inhibition, % at 10 µM; actives 40% (n = 4,900);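 active = thallium signal drop beyond 5 SD of the untreated control mean, on both duplicate plates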;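 note: plate controls were buffer only IC0 wells for no effect and SID17386958 at its maximal inhibitory level for full effect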
Active calls of the source: *; i = inactive; · = no result shown. In the library only some 3.7% were active in any assay of this set; here they are far more common.

SMILES	KCNQ1 pot	hERG protect	KCNK3 block	KCNK9 inh	Kir21 inh	KCNQ1 block	KCNK9 inh conf	Kir21 sel	KCNK9 uninduced
COc1ccc(C(C(=O)NC2CCCCC2)N(C(=O)c2snc(C(N)=O)c2N)c2ccc(OC)cc2OC)cc1 (centres undefined)	i	-8	i	i	0.06	i	·	·	·
Brc1cccc2sc(N3CCN(c4ccccc4)CC3)nc12	i	-12	i	-14*	0.32	i	47%*	i	30%*
CCC1C(=NO)C(CC)C(c2ccccc2)NC1c1ccccc1 (centres undefined)	i	-11	i	i	-0.95	i	i	i	i
C[C@@H](C(=O)NCc1ccccc1)[C@H]1C[C@]1(C)[C@H](NC(=O)OCc1ccccc1)c1ccccc1	i	-8	i	-9.2*	1.2	i	49%*	i	i
O=C(NC(c1ccc(Cl)cc1)c1c(O)ccc2ccccc12)c1ccccc1 (centres undefined)	·	·	i	·	·	·	·	·	·
CC(=O)N=c1sccn1CC(O)c1ccc(Br)cc1 (centres undefined)	i	0	i	i	-2.4	i	·	·	·
Cc1cccc(NC(=O)C2(c3ccc([N+](=O)[O-])cc3)CCCC2)c1	i	-8	i	i	-2.6	6*	i	i	i
O=C(O)CSc1nnc(SCc2cccc3ccccc23)s1	i	-13	i	i	0.44	i	·	·	·
COc1ccccc1-c1ccc2nnc(SC)n2n1	i	-1	i	i	1.1	i	·	·	·
CSc1nc2ccc3nc(NC(=O)c4ccc(C)cc4)sc3c2s1	i	-6	i	i	-1.6	i	·	·	·
C=Cc1ccc(Cn2nc(-c3ccc(C)cc3)ccc2=O)cc1	i	-5	i	i	2.6	i	i	i	i
CC(C)COc1ccc(C(=S)N2CCCC2)cc1	i	-7	i	i	1.1	i	·	·	·
Cc1ccc(C)c(C(=O)COC(=O)c2cc([N+](=O)[O-])ccc2NCCO)c1	11*	-9	i	-8.2*	1.3	i	59%*	i	i
COc1cc(/C=C/C(C)=NNc2ccccc2)ccc1O	·	·	i	·	·	·	·	·	·
O=c1[nH]c(NNC(=S)NC2CCCCC2)nc2c1C1(CCCC1)Cc1ccccc1-2	i	-14	i	i	-0.92	6*	i	i	i
O=C(COC(=O)CCC(=O)c1ccc(F)cc1)Nc1cccc(S(=O)(=O)N2CCCC2)c1	i	-12	i	i	1.5	i	i	i	i
Cc1ccc(C(=O)O/N=C/c2c(C(F)(F)F)nn(C)c2Sc2ccc(Cl)cc2)cc1	i	-7	i	i	1.1	i	i	i	i
CCn1c(SCc2cccc(C)c2)nnc1-c1ccccc1	i	-14	i	i	-6.1*	i	i	i	i
COc1cccc(-c2ccc(SCc3ccccn3)nn2)c1	i	-23	i	i	-1.7	i	i	i	i
CCOC(=O)NC(=O)CSc1nc(-c2ccc(C)c(C)c2)cn1-c1ccccc1	i	-10	i	-8.2*	-1.2	i	42%*	i	36%*
O=C(O)c1ccccc1NC(=O)C(c1ccccc1)c1ccccc1	i	-5	i	i	0.87	i	·	·	·
CCOc1cc(CNCCc2ccc(S(N)(=O)=O)cc2)cc(Cl)c1OCc1ccccc1	i	-22	i	i	-3.7	i	·	·	·
N#CC1(Cc2ccc([N+](=O)[O-])cc2)c2ccccc2C=CN1C(=O)c1ccccc1 (centres undefined)	i	-4	i	-12*	0.42	i	32%*	i	34%*
Cc1nc(SCc2ccc(C(=O)O)cc2)c2c(C)c(C)sc2n1	i	-10	i	i	1.9	i	i	i	i
COc1ccccc1CCNC(=O)c1ccc(Br)s1	i	-12	i	i	-0.74	i	·	·	·
SMILES	KCNQ1 pot	hERG protect	KCNK3 block	KCNK9 inh	Kir21 inh	KCNQ1 block	KCNK9 inh conf	Kir21 sel	KCNK9 uninduced
CC(C)CC(OC(=O)CC1Sc2ccccc2NC1=O)C(=O)NC1CCCC1 (centres undefined)	i	-6	i	-8.9*	1.8	i	i	i	i
CC(C)OC(=O)c1c(NS(=O)(=O)c2ccccc2)sc2c1CCCC2	31*	18*	i	i	-0.65	i	i	i	i
O=C(NCC(c1ccco1)N1CCc2ccccc2C1)c1cccc(F)c1 (centres undefined)	i	-13	i	i	-1.9	i	·	·	·
O=C(O)CN1C(=O)/C(=C\c2cc(Br)ccc2OCc2ccccc2F)SC1=S	i	-9	i	i	2.2	i	i	i	i
Cc1cc(Cl)ccc1OCCCC(=O)N1CCCc2ccccc21	i	-10	i	i	-3	i	i	67%*	i
CCc1ccc(N(C(=O)c2snc(C(N)=O)c2N)C(C(=O)NCC2CCCO2)c2cccs2)cc1 (centres undefined)	i	-18	i	i	3.1	i	i	i	i
CC(CCc1ccccc1)NC(=O)CSc1ccccn1 (centres undefined)	i	-8	i	i	-3.1	i	·	·	·
O=C1CC(=C2c3ccccc3-c3ccccc32)C(=O)N1CCCCN1CCN(c2ccccc2)CC1	i	-9	i	i	-0.75	i	·	·	·
CC(=O)Oc1c(S(=O)(=O)c2ccc(C)cc2)c(C)nn1C(C)(C)C	i	-15	i	i	-0.5	i	·	·	·
COC(=O)c1[nH]c2ccc(Br)cc2c1NC(=O)CN1CCN(C2CCCCC2)CC1	i	-16	i	i	-4.2	i	·	·	·
CCOC(=O)C1=C(C)N=C2SC(C)C(=O)N2C1c1ccc(OC(C)=O)c(OC)c1 (centres undefined)	i	-7	i	-15*	-2.3	i	63%*	i	34%*
